Values after ≈ are worked out from the molar mass of the structure shown. Numbered stars: 1 amine (or outer) side, 2 acyl side, 3 side chain; on linkers, the order of the positions; unused ones are H or OH. Bridge positions count the residues as written; N and C are the ends. Square brackets hold non-standard residues; d marks the D form. Peptide text beside a SMILES is read from it. * marks the point of attachment. hTyr(3S-OH,4S-OH,3'-OSO3H) = N[C@H](C(=O)O)[C@H](O)[C@@H](O)c1ccc(O)c(OS(=O)(=O)O)c1; pTerphenylCO(4''-OnC5H11) = CCCCCOc1ccc(-c2ccc(-c3ccc(C(=O)*)cc3)cc2)cc1; Orn(4R-OH,5R-OH) = O=C([C@H](C[C@@H](O)[C@@H](O)N[*:3])N[*:1])[*:2]; hTyr(3S-OH,4S-OH) = N[C@H](C(=O)O)[C@H](O)[C@@H](O)c1ccc(O)cc1; Pro(3S-OH,4S-Me) = C[C@H]1CN[C@H](C(=O)O)[C@H]1O; X1 = CCCCCOc1ccc(-c2cc(-c3ccc(C(=O)*)cc3)no2)cc1; Gln(3R-OH) = NC(=O)C[C@@H](O)[C@H](N)C(=O)O; Hyp = O=C(O)[C@@H]1C[C@@H](O)CN1
Tests used:
Type in all cases: functional
[1] = Antifungal activity against Lichtheimia ornata clinical isolate after 48 hrs by EUCAST method
In short: (§1)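 EUCAST broth microdilution, with spore inoculum counted in a hematocytometer. Final drug concentrations were 16 to 0.03 or 8 to 0.015 mg/liter depending on agent. Plates were incubated at 35°C in humid air and read visually with a mirror at 24 and 48 h. Endpoint was complete visual growth inhibition, except for echinocandins, where it was MEC (altered hyphal morphology versus growth control). Aspergillus QC strains were included.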

[2] = Antifungal activity against Lichtheimia ornata clinical isolate after 24 hrs by EUCAST method; in short: as §1
Lichtheimia corymbifera [3] = test: Antifungal activity against Lichtheimia corymbifera clinical isolate after 24 hrs by EUCAST method; in short: as §1
[4] = Antifungal activity against Lichtheimia ramosa clinical isolate after 48 hrs by EUCAST method; in short: as §1
[5] = Antifungal activity against Lichtheimia ramosa clinical isolate after 24 hrs by EUCAST method; in short: as §1
Lichtheimia corymbifera [6] = test: Antifungal activity against Lichtheimia corymbifera clinical isolate after 48 hrs by EUCAST method; in short: as §1

Structure (SMILES)	MIC [1]	MIC [2]	MIC (Lichtheimia corymbifera [3])	MIC [4]	MIC [5]	MIC (Lichtheimia corymbifera [6])
C[C@@H]1[C@H](O)[C@@H](C)/C=C/C=C/C=C/C=C/C=C/C=C/C=C/[C@H](O[C@@H]2O[C@H](C)[C@@H](O)[C@H](N)[C@@H]2O)C[C@@H]2O[C@](O)(C[C@@H](O)C[C@@H](O)[C@H](O)CC[C@@H](O)C[C@@H](O)CC(=O)O[C@H]1C)C[C@H](O)[C@H]2C(=O)O [AMPHOTERICIN B]	0.12 µg/mL (≈ 0.13 µM)	0.12 µg/mL (≈ 0.13 µM)	0.07 µg/mL (≈ 0.0758 µM)	0.14 µg/mL (≈ 0.152 µM)	0.08 µg/mL (≈ 0.0866 µM)	0.14 µg/mL (≈ 0.152 µM)
CCCCCOc1ccc(-c2ccc(-c3ccc(C(=O)N[C@H]4C[C@@H](O)[C@@H](O)NC(=O)[C@@H]5[C@@H](O)[C@@H](C)CN5C(=O)[C@H]([C@@H](C)O)NC(=O)[C@H]([C@H](O)[C@@H](O)c5ccc(O)cc5)NC(=O)[C@@H]5C[C@@H](O)CN5C(=O)[C@H]([C@@H](C)O)NC4=O)cc3)cc2)cc1 [ANIDULAFUNGIN] ({pTerphenylCO(4''-OnC5H11)}-[Orn(4R-OH,5R-OH)]T[Hyp][hTyr(3S-OH,4S-OH)]T[Pro(3S-OH,4S-Me)]; lactam 1-C)	32 µg/mL (≈ 28.1 µM)	4 µg/mL (≈ 3.51 µM)	1.99 µg/mL (≈ 1.75 µM)	5.15 µg/mL (≈ 4.52 µM)	3.58 µg/mL (≈ 3.14 µM)	10.8 µg/mL (≈ 9.48 µM)
CC[C@H](C)C[C@H](C)CCCCCCCCC(=O)N[C@H]1C[C@@H](O)[C@@H](NCCN)NC(=O)[C@@H]2[C@@H](O)CCN2C(=O)[C@H]([C@H](O)CCN)NC(=O)[C@H]([C@H](O)[C@@H](O)c2ccc(O)cc2)NC(=O)[C@@H]2C[C@@H](O)CN2C(=O)[C@H]([C@@H](C)O)NC1=O [CASPOFUNGIN]	32 µg/mL (≈ 29.3 µM)	32 µg/mL (≈ 29.3 µM)	9.27 µg/mL (≈ 8.48 µM)	21.4 µg/mL (≈ 19.6 µM)	11 µg/mL (≈ 10.1 µM)	10 µg/mL (≈ 9.16 µM)
CCC(C)n1ncn(-c2ccc(N3CCN(c4ccc(OCC5COC(Cn6cncn6)(c6ccc(Cl)cc6Cl)O5)cc4)CC3)cc2)c1=O (centres undefined) [ITRACONAZOLE]	1 µg/mL (≈ 1.42 µM)	0.5 µg/mL (≈ 0.709 µM)	0.62 µg/mL (≈ 0.879 µM)	2.38 µg/mL (≈ 3.37 µM)	0.92 µg/mL (≈ 1.3 µM)	1.03 µg/mL (≈ 1.46 µM)
CCCCCOc1ccc(-c2cc(-c3ccc(C(=O)N[C@H]4C[C@@H](O)[C@@H](O)NC(=O)[C@@H]5[C@@H](O)[C@@H](C)CN5C(=O)[C@H]([C@H](O)CC(N)=O)NC(=O)[C@H]([C@H](O)[C@@H](O)c5ccc(O)c(OS(=O)(=O)O)c5)NC(=O)[C@@H]5C[C@@H](O)CN5C(=O)[C@H]([C@@H](C)O)NC4=O)cc3)no2)cc1 [MICAFUNGIN] (X1-[Orn(4R-OH,5R-OH)]T[Hyp][hTyr(3S-OH,4S-OH,3'-OSO3H)][Gln(3R-OH)][Pro(3S-OH,4S-Me)]; lactam 1-C)	32 µg/mL (≈ 25.2 µM)	32 µg/mL (≈ 25.2 µM)	8.92 µg/mL (≈ 7.02 µM)	21.4 µg/mL (≈ 16.8 µM)	6.85 µg/mL (≈ 5.39 µM)	12.6 µg/mL (≈ 9.95 µM)
CC[C@@H]([C@H](C)O)n1ncn(-c2ccc(N3CCN(c4ccc(OC[C@@H]5CO[C@@](Cn6cncn6)(c6ccc(F)cc6F)C5)cc4)CC3)cc2)c1=O [POSACONAZOLE]	0.25 µg/mL (≈ 0.357 µM)	0.25 µg/mL (≈ 0.357 µM)	0.37 µg/mL (≈ 0.528 µM)	0.69 µg/mL (≈ 0.985 µM)	0.32 µg/mL (≈ 0.457 µM)	0.58 µg/mL (≈ 0.828 µM)
C[C@@H](c1nc(-c2ccc(C#N)cc2)cs1)[C@](O)(Cn1cncn1)c1ccc(F)cc1F [RAVUCONAZOLE]	2 µg/mL (≈ 4.57 µM)	1 µg/mL (≈ 2.29 µM)	1.34 µg/mL (≈ 3.06 µM)	3.42 µg/mL (≈ 7.82 µM)	1.44 µg/mL (≈ 3.29 µM)	1.86 µg/mL (≈ 4.25 µM)
CN(C/C=C/C#CC(C)(C)C)Cc1cccc2ccccc12 [TERBINAFINE]	0.5 µg/mL (≈ 1.72 µM)	0.25 µg/mL (≈ 0.858 µM)	0.48 µg/mL (≈ 1.65 µM)	1 µg/mL (≈ 3.43 µM)	0.56 µg/mL (≈ 1.92 µM)	0.75 µg/mL (≈ 2.57 µM)
C[C@@H](c1ncncc1F)[C@](O)(Cn1cncn1)c1ccc(F)cc1F [VORICONAZOLE]	16 µg/mL (≈ 45.8 µM)	16 µg/mL (≈ 45.8 µM)	11.1 µg/mL (≈ 31.8 µM)	15.1 µg/mL (≈ 43.1 µM)	12.6 µg/mL (≈ 36 µM)	11.5 µg/mL (≈ 33 µM)

— ChEMBL document CHEMBL1275242, “Antifungal susceptibility profile of human-pathogenic species of Lichtheimia” (2010)
